Assay results from ChEMBL document CHEMBL2203045, “Development of 5-nitrothiazole derivatives: identification of leads against both replicative and latent Mycobacterium tuberculosis” (Bioorg Med Chem Lett, 2012).
Values after ≈ are worked out from the molar mass of the structure shown. Active and inactive are the calls of the source. The rule behind the calls is not given here.

Experiments:
[1] = Cytotoxicity against HEK293T cells assessed as cellular growth at 100 uM by MTT assay; type: cell-based, HEK-293T; settings: human, read-out: Activity
Procedure, shortened: (§1)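 HEK293T cells were exposed to compound at 25 and 100 and read out by MTT assay.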

[2] = Cytotoxicity against HEK293T cells assessed as cellular growth at 25 uM by MTT assay; type: cell-based, HEK-293T; settings: human, read-out: Activity; procedure, shortened: as §1
[3] = test system: Mycobacterium tuberculosis; assay: Ratio of nitazoxanide MIC to compound MIC for log phase culture of Mycobacterium tuberculosis H37Rv ATCC 27294; type: functional
[4] = test system: Mycobacterium tuberculosis; assay: Antitubercular activity against log phase culture of Mycobacterium tuberculosis H37Rv ATCC 27294 by agar dilution method; type: functional
Procedure, shortened: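 H37Rv (ATCC27294) was tested by agar dilution, with the compound serially diluted from 50 to 0.78 in duplicate. MIC was taken as the lowest concentration giving complete growth inhibition.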

[5] = test system: Mycobacterium tuberculosis; assay: Antitubercular activity against non-culturable Mycobacterium tuberculosis assessed as reduction in dormant cell viability at 10 ug/mL measured for 7 days by MPN assay; type: functional, organism-based
Procedure, shortened: (§2)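 Bacilli were grown in potassium-deficient Sauton's medium with ADC and 0.05% Tween-80 at 37 °C and 200 rpm. Dormancy was confirmed by failure to form colonies on agar-solidified Sauton's. Non-culturable cells were washed and exposed to compound for 7 days, then resuscitated in liquid Sauton's alongside untreated cells. Recovered cell concentration was estimated by Most Probable Number assay with statistical treatment.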

[6] = test system: Mycobacterium tuberculosis; assay: Antitubercular activity against non-culturable Mycobacterium tuberculosis assessed as log reduction in dormant cell viability at 10 ug/mL measured for 7 days by MPN assay relative to control; type: functional; procedure, shortened: as §2
[7] = Therapeutic index, ratio of cytotoxicity against HEK293T cells to MIC for log phase culture of Mycobacterium tuberculosis H37Rv ATCC 27294; type: cell-based, HEK-293T; settings: human, read-out: TI

| Compound | viability at 100 µM [1] [%] | viability at 25 µM [2] [%] | Ratio [3] | MIC [4] [µM] | Activity [5] | FC [6] | selectivity ratio [7] |
| --- | --- | --- | --- | --- | --- | --- | --- |
| CC(=O)Oc1c(Cl)cc(Cl)cc1C(=O)Nc1ncc([N+](=O)[O-])s1 | 95.1 | 100 | 2.44 | 66.5 (≈ 25 µg/mL) | – | – | – |
| NNC(=O)c1ccncc1 [ISONIAZID] | – | – | – | 0.72 (≈ 0.0987 µg/mL) | Active | – | – |
| CC(C)c1cc(C(=O)Nc2ncc([N+](=O)[O-])s2)c(O)c(C(C)C)c1 | 7.1 | 29.4 | – | 17.9 (≈ 6.25 µg/mL) | – | – | – |
| O=C(Nc1ncc([N+](=O)[O-])s1)c1cc(Cl)cc(Cl)c1O | 23.5 | 100 | – | 74.8 (≈ 25 µg/mL) | – | – | – |
| O=C(Oc1c(Cl)cc(Cl)cc1C(=O)Nc1ncc([N+](=O)[O-])s1)c1ccccc1 | 61.6 | 100 | – | 28.5 (≈ 12.5 µg/mL) | – | – | – |
| Cc1ccc(-c2ccc(C(=O)Nc3ncc([N+](=O)[O-])s3)o2)cc1 | 91.5 | 94.1 | – | 19 (≈ 6.25 µg/mL) | – | – | – |
| O=C(Nc1ncc([N+](=O)[O-])s1)c1ccc([N+](=O)[O-])s1 | 35.9 | 100 | – | 20.8 (≈ 6.25 µg/mL) | – | – | – |
| O=C(Nc1nc2ccc([N+](=O)[O-])cc2s1)c1ccc([N+](=O)[O-])o1 | 43.3 | 100 | – | 150 (≈ 50 µg/mL) | – | 1 | – |
| CC(=O)Oc1c(C(=O)Nc2ncc([N+](=O)[O-])s2)cc(C(C)C)cc1C(C)C | 20.6 | 45.9 | 2.54 | 63.9 (≈ 25 µg/mL) | – | – | – |
| CC(=O)Oc1ccccc1C(=O)Nc1ncc([N+](=O)[O-])s1 [NITAZOXANIDE] | – | – | – | 163 (≈ 50 µg/mL) | – | – | – |
| O=C(Nc1ncc([N+](=O)[O-])s1)c1ccc(-c2ccc(Br)cc2)o1 | 70.3 | 89.1 | – | 31.7 (≈ 12.5 µg/mL) | – | – | – |
| O=C(Nc1ncc([N+](=O)[O-])s1)c1ccc(-c2ccc(Cl)cc2)o1 | 74.1 | 75 | – | 17.9 (≈ 6.25 µg/mL) | – | – | – |
| O=C(Nc1ncc([N+](=O)[O-])s1)c1ccc(-c2ccc([N+](=O)[O-])cc2)o1 | 79.2 | 88.4 | – | 17.3 (≈ 6.25 µg/mL) | – | – | – |
| CC(=O)Oc1ccc(Cl)cc1C(=O)Nc1ncc([N+](=O)[O-])s1 | 31.1 | 59.5 | 8.9 | 18.3 (≈ 6.25 µg/mL) | – | – | – |
| O=C(Oc1c(C(=O)Nc2ncc([N+](=O)[O-])s2)cc([N+](=O)[O-])cc1[N+](=O)[O-])c1ccccc1 | – | – | – | > 109 | – | – | – |
| O=C(Nc1ncc([N+](=O)[O-])s1)c1ccc([N+](=O)[O-])o1 | 67.3 | 87.4 | 29 | 5.48 (≈ 1.56 µg/mL) | – | 1 | > 20 |
| O=C(Oc1ccc(Cl)cc1C(=O)Nc1ncc([N+](=O)[O-])s1)c1ccccc1 | 23.7 | 72.2 | – | 15.5 (≈ 6.25 µg/mL) | – | – | – |
| CC(C)c1cc(C(=O)Nc2ncc([N+](=O)[O-])s2)c(OC(=O)c2ccccc2)c(C(C)C)c1 | – | – | – | > 110 | – | – | – |
| COc1ccc(OC(=O)c2ccccc2)c(C(=O)Nc2ncc([N+](=O)[O-])s2)c1 | 67.6 | 100 | – | 15.6 (≈ 6.25 µg/mL) | – | – | – |
| O=C(Oc1cc(Cl)ccc1C(=O)Nc1ncc([N+](=O)[O-])s1)c1ccccc1 | – | – | – | > 124 | – | – | – |
| CO[C@H]1/C=C/O[C@@]2(C)Oc3c(C)c(O)c4c(O)c(c(/C=N/N5CCN(C)CC5)c(O)c4c3C2=O)NC(=O)/C(C)=C\C=C\[C@H](C)[C@H](O)[C@@H](C)[C@@H](O)[C@@H](C)[C@H](OC(C)=O)[C@@H]1C [RIFAMPIN] | – | – | – | 0.48 (≈ 0.395 µg/mL) | Active | – | – |
| COOc1ccc(-c2ccc(C(=O)Nc3ncc([N+](=O)[O-])s3)o2)cc1 | 95.7 | 100 | – | 72.4 (≈ 26.2 µg/mL) | – | – | – |
| COc1ccc(O)c(C(=O)Nc2ncc([N+](=O)[O-])s2)c1 | 100 | 100 | – | 84.7 (≈ 25 µg/mL) | – | – | – |
| COc1ccc(OC(C)=O)c(C(=O)Nc2ncc([N+](=O)[O-])s2)c1 | 94.1 | 100 | 2.19 | 74.1 (≈ 25 µg/mL) | – | – | – |
| O=C(Nc1ncc([N+](=O)[O-])s1)c1ccc(Cl)cc1O | – | – | – | > 167 | – | – | – |
| CC(=O)Oc1cc(Cl)ccc1C(=O)Nc1ncc([N+](=O)[O-])s1 | 83.5 | 100 | 4.4 | 36.6 (≈ 12.5 µg/mL) | – | – | – |
| O=C(Nc1ncc([N+](=O)[O-])s1)c1cccs1 [TENONITROZOLE] | 93.4 | 100 | – | 24.5 (≈ 6.25 µg/mL) | – | – | – |
| O=C(Nc1ncc([N+](=O)[O-])s1)c1ccco1 | – | – | – | 206 (≈ 49.2 µg/mL) | – | – | – |
| O=C(Nc1ncc([N+](=O)[O-])s1)c1cc(Cl)ccc1O | 63 | 100 | – | 20.9 (≈ 6.25 µg/mL) | – | – | – |
